From PubChem BioAssay
CHRM5 antagonist = human M5 muscarinic receptor antagonists, primary screen, CHO cells, Fluo-8 calcium fluorescence. CHO-hM5 cells, ACh EC80. inhibition, % at 3 µM. hit rate 0.59% among 360,000. AID 624040, 2012. Muscarinic acetylcholine receptor M5 (Homo sapiens), P08912;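 active = inhibition above a per-plate cutoff, the mean of that plate's test compounds plus 3 SD, cut at about 27% in these data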;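 note: 0% = acetylcholine EC80 with DMSO and 100% = DMSO without agonist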
CHRM4 PAM = human M4 muscarinic receptor positive allosteric modulators, primary screen, CHO-K1 cells, Fluo-8 calcium fluorescence | CHO-K1 hM4/Gqi5, ACh EC20; 0% = ACh EC20, 100% = maximal ACh | hit rate 0.4% among 360,000 | activation, % at 3 µM;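 active = activation above its plate's cutoff, the mean activation of sample wells plus 3 SD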
Target sequence (P08173 whole entry, looked up): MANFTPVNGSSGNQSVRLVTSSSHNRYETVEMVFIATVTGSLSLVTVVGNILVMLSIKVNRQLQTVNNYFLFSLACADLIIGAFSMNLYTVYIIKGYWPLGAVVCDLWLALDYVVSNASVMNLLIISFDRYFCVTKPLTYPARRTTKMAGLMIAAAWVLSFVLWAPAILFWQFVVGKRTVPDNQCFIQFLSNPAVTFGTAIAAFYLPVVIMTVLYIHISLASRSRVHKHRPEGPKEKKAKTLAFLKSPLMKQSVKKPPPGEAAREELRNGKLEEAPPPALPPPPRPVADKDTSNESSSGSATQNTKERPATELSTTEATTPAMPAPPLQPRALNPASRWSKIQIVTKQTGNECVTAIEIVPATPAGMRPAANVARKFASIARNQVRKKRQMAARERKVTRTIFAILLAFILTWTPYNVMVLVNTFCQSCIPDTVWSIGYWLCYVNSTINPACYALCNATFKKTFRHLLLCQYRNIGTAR
M4 ag = human M4 muscarinic receptor agonists, primary screen, CHO-K1 cells, Fluo-8 calcium fluorescence; hit rate 0.14% among 360,000; activation, % at 3 µM; CHO-K1 hM4/Gqi5; vehicle 0%, full acetylcholine response 100%; Muscarinic acetylcholine receptor M4 (Homo sapiens), P08173; AID 624127, 2012;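 active = activation above the run mean over all test wells plus 3 SD, cut at about 32% in these data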;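 note: peak over basal fluorescence ratio per well then scaled between controls; 0% = DMSO wells and 100% = acetylcholine at EC100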
CHRM5 PAM = human M5 muscarinic receptor positive allosteric modulators, primary screen, CHO-K1 cells, Fluo-8 calcium fluorescence; CHO-K1 hM5, ACh EC20 PAM; 0% = ACh EC20, 100% = ACh EC100; AID 624038, 2012; activation, % at 3 µM; hit rate 0.3% among 360,000; Muscarinic acetylcholine receptor M5 (Homo sapiens), P08912;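 active = activation above the run cutoff, the mean activation of all test compounds plus 3 SD, cut at about 18% in these data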
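System – CHO-K1 hM5 cells · Compound – 3 µM, single dose · Incubation – compound preincubation 140 s before EC20 acetylcholine addition · Technique – Fluo-8 calcium fluorescence · Measure – Max/basal fluorescence ratio as % of EC20–EC100 ACh window · Benchmarks – low control EC20 acetylcholine (0%), high control EC100 acetylcholine (100%) · Replication – singlicate, one well per test compound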
M5 ag = human M5 muscarinic receptor agonists, primary screen, CHO-K1 cells, Fluo-8 calcium fluorescence. Muscarinic acetylcholine receptor M5 (Homo sapiens), P08912. CHO-K1 hM5 cells; 0% DMSO wells, 100% maximal acetylcholine response. AID 624037, 2012. activation, % at 3 µM. hit rate 0.19% among 360,000;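 active = activation above the run's mean over test compounds plus 3 SD, cut at about 23% in these data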;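 note: signal is peak over basal fluorescence ratio across the kinetic read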
M4 antag = human M4 muscarinic receptor antagonists, primary screen, CHO cells, Fluo-8 calcium fluorescence; AID 624125, 2012; CHO-hM4 cells, ACh EC80; hit rate 0.73% among 360,000; inhibition, % at 3 µM; Muscarinic acetylcholine receptor M4 (Homo sapiens), P08173;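 active = inhibition above its plate's cutoff, the mean inhibition of sample wells plus 3 SD, cut at about 27% in these data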;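 note: 0% = acetylcholine EC80 with DMSO and 100% = DMSO without agonist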
Starred values were filed as active, the others as inactive. Only some compounds are listed: those with a hit (about 1.8% of all), similar ones and a draw of the others.

SMILES	CHRM5 antagonist	CHRM4 PAM	M4 ag	CHRM5 PAM	M5 ag	M4 antag
COc1ccc(O)c(C(=O)c2coc(=N)c(C(=O)Nc3ccc(SC(F)F)cc3)c2)c1	28.0*	-21.0	27.8	-33.2	7.8	22.8
COc1ccc(NS(=O)(=O)c2cccc(C(=O)NCC(c3ccccc3OC)N3CCCC3)c2)cc1 (centres undefined)	20.9	-10.2	1.5	-34.2	-10.2	18.5
Nc1[nH]n(-c2ccccc2)c(=O)c1N=Nc1ccc2ncsc2c1	1.1	-12.4	9.1	-10.6	6.3	7.0
COCCN(C(=O)c1ccc(OC2CCN(S(=O)(=O)N(C)C)CC2)cc1)C(C)C	0.6	0.0	2.8	-1.3	2.1	7.4
CCC(CC)c1nc(C(N)=O)c2[nH]c(=O)n(-c3ccc(OC)c(OC)c3)c2n1	-1.3	3.3	0.6	2.0	-1.2	-2.7
c1ccc(Cc2noc(CN3CCCN(C4Cc5ccccc5C4)CC3)n2)cc1	31.5*	-28.2	15.1	-30.6	-12.5	51.1*
N#CCCN(C(=O)COC(=O)CCNS(=O)(=O)c1ccccc1)c1ccccc1	-2.0	4.6	1.3	-2.4	3.5	-10.5
CCOc1ccc(OCC)c(NC(=O)CN2CCN(c3ccc(C)cc3C)CC2)c1	-14.8	19.8*	-0.1	-3.6	-0.1	7.2
O=C(O)C1CCN(C(=O)c2cccc3ccccc23)CC1	-7.0	17.7*	1.4	5.2	0.5	-26.0
COc1cccc(/C=C/C(=O)OCC(=O)c2c[nH]c3ccccc23)c1OC	27.2*	-9.4	14.2	-18.3	-0.8	13.2
N#C/C(=C\c1ccc(N2CCOCC2)o1)C(=O)NCCc1ccccc1	16.1	-12.9	34.5*	-22.9	47.0*	3.1
CC1(c2ccccc2)CC(C)(C)N2C(=O)Cc3cccc1c32 (centres undefined)	6.5	-13.3	-1.4	-2.5	-7.8	32.7*
Cc1ccc(/C=C2\SC(N3CCN(C(c4ccccc4)c4ccccc4)CC3)=NC2=O)o1	38.1*	-43.6	1.2	-19.1	-7.3	81.9*
O=C(COC(=O)c1cc2ccccc2o1)NCc1ccco1	-0.5	2.5	1.5	1.8	-2.4	-2.6
Cc1ccc(C(=O)N2CCN(c3ccc(NC(=S)NC(=O)Cc4ccccc4)cc3)CC2)cc1	29.1*	-9.3	4.4	-19.3	-0.6	13.5
C[C@@H]1CC=C[C@H]2[C@H]1C(=O)N(Cc1ccccc1)[C@H]2c1ccc2ccccc2c1	5.4	-3.8	0.0	0.9	4.3	-1.9
Cc1nc2ccccc2n1CC(=O)c1ccccc1	-1.5	-2.5	1.9	12.8	5.3	-0.7
COc1cccc2c(=O)n(CC(=O)NCCc3ccccc3)ccc12	8.2	14.6	0.3	0.3	0.9	29.5*
Cn1cc(Cl)c(C(=O)OCC(=O)Nc2ccccc2)n1	46.6*	12.4	1.4	-0.7	6.2	1.1
Cn1c(N)c(N2CCCCC2)c(=O)n(CC(=O)Nc2ccc(Cl)c(Cl)c2)c1=O	-4.3	24.4	-0.3	19.0*	5.7	2.8
COCCNC(=O)CN(C(=O)CCC(=O)Nc1ccccn1)c1ccccc1OC	-4.0	0.5	0.5	0.2	3.7	-2.9
COc1cccc(CNC(=O)c2nnn(CC(=O)Nc3ccc4c(c3)OCO4)c2N)c1	9.2	-11.8	0.6	-1.1	2.0	9.1
COCCCNC(=O)c1ccc2nc(Cc3ccc(OC)cc3)oc2c1	8.9	-15.1	1.9	-2.2	1.7	36.6*
COc1cc(NCc2ccccc2)c2ncn(Cc3ccccc3)c2c1	-23.6	36.1*	17.0	21.8*	10.1	-19.7
